Measured values published in ChEMBL document CHEMBL3865847, “The synthesis and biological evaluation of alkyl and benzyl naphthyridinium analogs of eupolauridine as potential antimicrobial and cytotoxic agents” (Bioorg Med Chem, 2016).
Where “and” joins values, the source holds several entries; their conditions need not be identical. Equal values may be shown once.

Test system: Candida albicans
Assay: Antimicrobial activity against Candida albicans B311
Format: functional
Conditions: not given
In short: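 Cultured in Sabouraud dextrose broth 24 h, counted by hemocytometer, diluted to 10,000 CFU/mL. Added to serially diluted samples in 96-well plates, top final concentration 50 µg/mL (≤2.5% DMSO), incubated 37 °C. Growth by A630. MIC is the lowest concentration giving 80% inhibition against controls; IC50 from concentration versus % growth plots.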

Structure (SMILES)	IC50 [µg/mL]	MIC80 [µg/mL]
Cc1cc2cc[n+](Cc3ccccc3)c3c2c(n1)-c1ccccc1-3.[Br-]	13.3	25

Test system: Cryptococcus neoformans
Assay: Antimicrobial activity against Cryptococcus neoformans ATCC 52657
Format: functional
Conditions: not given
In short: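 Grown in mycophil broth 72 h, hemocytometer-counted, diluted to 200,000 CFU/mL. Exposed to diluted samples in 96-well plates, maximum final 50 µg/mL (DMSO up to 2.5%), incubated 30 °C. A630 readout. MIC is the lowest concentration inhibiting 80% of growth versus controls; IC50 read from concentration versus % growth graphs.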

Structure (SMILES)	IC50 [µg/mL]	MIC80 [µg/mL]
C[n+]1ccc2ccnc3c2c1-c1ccccc1-3.[I-]	10	50
Cc1cc(C)cc(CS(=O)(=O)[O-])c1.N[n+]1ccc2ccnc3c2c1-c1ccccc1-3	19.7	50
O=[N+]([O-])c1ccc(C[n+]2ccc3ccnc4c3c2-c2ccccc2-4)cc1.[Br-]	1.19	6.25
Cc1cc2cc[n+](C)c3c2c(n1)-c1ccccc1-3.[I-]	8	50
Cc1cc2cc[n+](Cc3ccccc3)c3c2c(n1)-c1ccccc1-3.[Br-]	0.82	1.56
O=C(C[n+]1ccc2ccnc3c2c1-c1ccccc1-3)c1ccccc1.[Br-]	6.18	25

Test system: Mycobacterium intracellulare
Assay: Antimicrobial activity against Mycobacterium intracellulare ATCC 23068
Format: functional
Conditions: not given
In short: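 Mycobacterium grown 72 h in Middlebrook medium with OADC supplement, diluted 1:30 in broth. Incubated at 37 °C with diluted samples in 96-well plates, highest final 50 µg/mL, DMSO at most 2.5%. Absorbance at 630 nm. MIC = lowest concentration with 80% growth inhibition relative to controls; IC50 from concentration versus % growth plots.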

Structure (SMILES)	MIC80 [µg/mL]
O=[N+]([O-])c1ccc(C[n+]2ccc3ccnc4c3c2-c2ccccc2-4)cc1.[Br-]	50

Test system: Plasmodium falciparum
Assay: Antimalarial activity against Plasmodium falciparum D6 infected in RBC after 48 hrs by lactate dehydrogenase assay
Format: functional
Conditions: D6, 48 h
In short: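 Parasites grown in A+ human erythrocytes in RPMI 1640 with 10% A+ human serum, 25 mM HEPES, 27 mM bicarbonate, 60 µg/mL amikacin, 37 °C under 90% N2/5% O2/5% CO2. Infected cells exposed 48 h in microtiter wells, highest concentration 4.8 µg/mL. Growth read by Malstat reagent (parasite LDH) with nitro blue tetrazolium reduction, absorbance 630 nm.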

Structure (SMILES)	IC50 [µg/mL]
CCN(CC)CCCC(C)Nc1ccnc2cc(Cl)ccc12 (stereo not drawn) [CHLOROQUINE]	< 0.02
C[n+]1ccc2ccnc3c2c1-c1ccccc1-3.[I-]	0.06
CCOC(=O)C[n+]1ccc2c3c(nc4ccccc42)-c2ccccc2-c31.[Br-]	0.56
Cc1cc(C)cc(CS(=O)(=O)[O-])c1.N[n+]1ccc2ccnc3c2c1-c1ccccc1-3	3.2
O=[N+]([O-])c1ccc(C[n+]2ccc3ccnc4c3c2-c2ccccc2-4)cc1.[Br-]	0.035
Cc1cc2cc[n+](C)c3c2c(n1)-c1ccccc1-3.[I-]	0.11
CCOC(=O)C[n+]1ccc2ccnc3c2c1-c1ccccc1-3.[Br-]	0.5
Cc1cc2cc[n+](Cc3ccccc3)c3c2c(n1)-c1ccccc1-3.[Br-]	0.095
O=C(C[n+]1ccc2ccnc3c2c1-c1ccccc1-3)c1ccccc1.[Br-]	0.17

Test system: not listed separately
Assay: Cytotoxicity against human SK-MEL cells assessed as cell growth inhibition after 48 hrs by neutral red dye based assay
Format: functional
Conditions: not given
In short: (§1)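 Cells kept in RPMI-1640 with 10% bovine serum and 60 µg/mL amikacin, 37 °C, 5% CO2. Seeded at 25,000 cells/well, left 24 h to adhere. Samples diluted in RPMI added, highest final concentration 10 µg/mL. Growth measured by neutral red uptake after 48 h exposure.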

Structure (SMILES)	IC50 [µg/mL]
CCOC(=O)C[n+]1ccc2c3c(nc4ccccc42)-c2ccccc2-c31.[Br-]	> 10
Cc1cc(C)cc(CS(=O)(=O)[O-])c1.N[n+]1ccc2ccnc3c2c1-c1ccccc1-3	> 10
O=[N+]([O-])c1ccc(C[n+]2ccc3ccnc4c3c2-c2ccccc2-4)cc1.[Br-]	4.9
Cc1cc2cc[n+](Cc3ccccc3)c3c2c(n1)-c1ccccc1-3.[Br-]	4.2

Test system: not listed separately
Assay: Cytotoxicity against human KB cells assessed as cell growth inhibition after 48 hrs by neutral red dye based assay
Format: functional
Conditions: not given
In short: as §1

Structure (SMILES)	IC50 [µg/mL]
O=[N+]([O-])c1ccc(C[n+]2ccc3ccnc4c3c2-c2ccccc2-4)cc1.[Br-]	1.8
Cc1cc2cc[n+](Cc3ccccc3)c3c2c(n1)-c1ccccc1-3.[Br-]	> 10
O=C(C[n+]1ccc2ccnc3c2c1-c1ccccc1-3)c1ccccc1.[Br-]	> 10

Test system: not listed separately
Assay: Cytotoxicity against human BT549 cells assessed as cell growth inhibition after 48 hrs by neutral red dye based assay
Format: functional
Conditions: BT-549, 48 h
In short: as §1

Structure (SMILES)	IC50 [µg/mL]
O=[N+]([O-])c1ccc(C[n+]2ccc3ccnc4c3c2-c2ccccc2-4)cc1.[Br-]	4
Cc1cc2cc[n+](Cc3ccccc3)c3c2c(n1)-c1ccccc1-3.[Br-]	3.5
O=C(C[n+]1ccc2ccnc3c2c1-c1ccccc1-3)c1ccccc1.[Br-]	> 10

Test system: not listed separately
Assay: Cytotoxicity against human SKOV3 cells assessed as cell growth inhibition after 48 hrs by neutral red dye based assay
Format: functional
Conditions: SK-OV-3, 48 h
In short: as §1

Structure (SMILES)	IC50 [µg/mL]
C[n+]1ccc2ccnc3c2c1-c1ccccc1-3.[I-]	> 10
CCOC(=O)C[n+]1ccc2c3c(nc4ccccc42)-c2ccccc2-c31.[Br-]	5.9
O=[N+]([O-])c1ccc(C[n+]2ccc3ccnc4c3c2-c2ccccc2-4)cc1.[Br-]	0.62
CCOC(=O)C[n+]1ccc2ccnc3c2c1-c1ccccc1-3.[Br-]	7.6
Cc1cc2cc[n+](Cc3ccccc3)c3c2c(n1)-c1ccccc1-3.[Br-]	1.7
O=C(C[n+]1ccc2ccnc3c2c1-c1ccccc1-3)c1ccccc1.[Br-]	6

Test system: not listed separately
Assay: Cytotoxicity against African green monkey Vero cells assessed as cell growth inhibition at 10 ug/ml after 48 hrs by neutral red dye based assay
Format: toxicity
Conditions: chlorocebus sabaeus
In short: as §1

Structure (SMILES)	Activity
C[n+]1ccc2ccnc3c2c1-c1ccccc1-3.[I-]	Non-Toxic
CCOC(=O)C[n+]1ccc2c3c(nc4ccccc42)-c2ccccc2-c31.[Br-]	Non-Toxic
Cc1cc(C)cc(CS(=O)(=O)[O-])c1.N[n+]1ccc2ccnc3c2c1-c1ccccc1-3	Non-Toxic
O=[N+]([O-])c1ccc(C[n+]2ccc3ccnc4c3c2-c2ccccc2-4)cc1.[Br-]	Non-Toxic
Cc1cc2cc[n+](C)c3c2c(n1)-c1ccccc1-3.[I-]	Non-Toxic
CCOC(=O)C[n+]1ccc2ccnc3c2c1-c1ccccc1-3.[Br-]	Non-Toxic
Cc1cc2cc[n+](Cc3ccccc3)c3c2c(n1)-c1ccccc1-3.[Br-]	Non-Toxic
O=C(C[n+]1ccc2ccnc3c2c1-c1ccccc1-3)c1ccccc1.[Br-]	Non-Toxic

Test system: not listed separately
Assay: Inhibition of Candida albicans DNA topoisomerase 1 using pHOT1 as substrate after 30 mins by agarose gel electrophoresis
Conditions: not given
In short: (§2)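 Relaxation of supercoiled to relaxed DNA by TopoI measured with a commercial TopoI drug kit following kit protocol. IC50 calculated from dose-response curves of % inhibition versus concentration.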

Structure (SMILES)	IC50 [µg/mL]
C[n+]1ccc2ccnc3c2c1-c1ccccc1-3.[I-]	10
CCOC(=O)C[n+]1ccc2c3c(nc4ccccc42)-c2ccccc2-c31.[Br-]	2.3
Cc1cc(C)cc(CS(=O)(=O)[O-])c1.N[n+]1ccc2ccnc3c2c1-c1ccccc1-3	7.5
O=[N+]([O-])c1ccc(C[n+]2ccc3ccnc4c3c2-c2ccccc2-4)cc1.[Br-]	18
Cc1cc2cc[n+](C)c3c2c(n1)-c1ccccc1-3.[I-]	5
CCOC(=O)C[n+]1ccc2ccnc3c2c1-c1ccccc1-3.[Br-]	75
Cc1cc2cc[n+](Cc3ccccc3)c3c2c(n1)-c1ccccc1-3.[Br-]	11
O=C(C[n+]1ccc2ccnc3c2c1-c1ccccc1-3)c1ccccc1.[Br-]	50

Molecular target: T1, DNA topoisomerase 1 (Homo sapiens, UniProt P11387)
T1 sequence (P11387 whole entry): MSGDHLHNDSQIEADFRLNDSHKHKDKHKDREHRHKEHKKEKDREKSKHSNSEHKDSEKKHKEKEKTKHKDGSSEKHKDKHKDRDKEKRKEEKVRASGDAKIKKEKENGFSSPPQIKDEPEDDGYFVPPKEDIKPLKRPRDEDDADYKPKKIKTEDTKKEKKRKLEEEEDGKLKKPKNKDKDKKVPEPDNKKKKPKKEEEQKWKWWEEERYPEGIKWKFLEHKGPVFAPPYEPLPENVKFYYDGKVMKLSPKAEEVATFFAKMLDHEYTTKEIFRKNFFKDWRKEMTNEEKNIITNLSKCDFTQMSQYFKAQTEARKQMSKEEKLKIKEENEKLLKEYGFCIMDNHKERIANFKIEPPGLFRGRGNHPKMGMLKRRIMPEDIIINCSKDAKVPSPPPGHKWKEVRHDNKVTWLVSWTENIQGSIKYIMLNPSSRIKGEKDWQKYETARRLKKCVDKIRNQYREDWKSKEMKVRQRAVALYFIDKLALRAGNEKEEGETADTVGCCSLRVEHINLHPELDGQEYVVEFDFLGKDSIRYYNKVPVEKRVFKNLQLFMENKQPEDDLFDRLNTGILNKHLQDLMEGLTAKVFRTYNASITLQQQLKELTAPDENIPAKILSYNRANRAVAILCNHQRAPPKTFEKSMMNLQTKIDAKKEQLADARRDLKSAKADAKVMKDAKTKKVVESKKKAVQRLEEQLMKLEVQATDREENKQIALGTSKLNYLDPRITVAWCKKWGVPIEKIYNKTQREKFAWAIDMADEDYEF
Assay: Inhibition of human DNA topoisomerase 1 using pHOT1 as substrate after 30 mins by agarose gel electrophoresis
Conditions: not given
In short: as §2

Structure (SMILES)	IC50 [µM]
C[n+]1ccc2ccnc3c2c1-c1ccccc1-3.[I-]	28.9
CCOC(=O)C[n+]1ccc2c3c(nc4ccccc42)-c2ccccc2-c31.[Br-]	5.7
Cc1cc(C)cc(CS(=O)(=O)[O-])c1.N[n+]1ccc2ccnc3c2c1-c1ccccc1-3	35.8
O=[N+]([O-])c1ccc(C[n+]2ccc3ccnc4c3c2-c2ccccc2-4)cc1.[Br-]	50
Cc1cc2cc[n+](C)c3c2c(n1)-c1ccccc1-3.[I-]	12.5
CCOC(=O)C[n+]1ccc2ccnc3c2c1-c1ccccc1-3.[Br-]	242
Cc1cc2cc[n+](Cc3ccccc3)c3c2c(n1)-c1ccccc1-3.[Br-]	30.8
O=C(C[n+]1ccc2ccnc3c2c1-c1ccccc1-3)c1ccccc1.[Br-]	136

Test system: not listed separately
Assay: Selectivity index, ratio of IC50 for human DNA topoisomerase 1 to IC50 for Candida albicans DNA topoisomerase 1
Conditions: not given

Structure (SMILES)	Ratio IC50
C[n+]1ccc2c3c(nc4ccccc42)-c2ccccc2-c31	0.83 and 1
C[n+]1ccc2ccnc3c2c1-c1ccccc1-3.[I-]	1
CCOC(=O)C[n+]1ccc2c3c(nc4ccccc42)-c2ccccc2-c31.[Br-]	0.96
Cc1cc(C)cc(CS(=O)(=O)[O-])c1.N[n+]1ccc2ccnc3c2c1-c1ccccc1-3	0.5
O=[N+]([O-])c1ccc(C[n+]2ccc3ccnc4c3c2-c2ccccc2-4)cc1.[Br-]	0.86
Cc1cc2cc[n+](C)c3c2c(n1)-c1ccccc1-3.[I-]	1.11
CCOC(=O)C[n+]1ccc2ccnc3c2c1-c1ccccc1-3.[Br-]	0.83
Cc1cc2cc[n+](Cc3ccccc3)c3c2c(n1)-c1ccccc1-3.[Br-]	0.92
O=C(C[n+]1ccc2ccnc3c2c1-c1ccccc1-3)c1ccccc1.[Br-]	0.91
